# EP2 modulator – EP2 receptor modulators, cAMP readout, primary screen, cell-based, HTRF cAMP, PGE2 stimulation. Prostaglandin E2 receptor EP2 subtype (Homo sapiens), P43116. EP2-expressing cells, cAMP HTRF FRET, PGE2 co-stimulation. 0.83% of 260,000 active. induction, % at 25 µM;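 active = compounds whose cAMP rise, as percent of the full-agonist control response, exceeds 60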;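 note: rat C6 glioma line stably carrying human EP2 under a CMV promoter; the protocol text gives 20 µM as final concentration; 100% = response of wells given 1 µM PGE2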
# Target sequence (P43116 whole entry, looked up): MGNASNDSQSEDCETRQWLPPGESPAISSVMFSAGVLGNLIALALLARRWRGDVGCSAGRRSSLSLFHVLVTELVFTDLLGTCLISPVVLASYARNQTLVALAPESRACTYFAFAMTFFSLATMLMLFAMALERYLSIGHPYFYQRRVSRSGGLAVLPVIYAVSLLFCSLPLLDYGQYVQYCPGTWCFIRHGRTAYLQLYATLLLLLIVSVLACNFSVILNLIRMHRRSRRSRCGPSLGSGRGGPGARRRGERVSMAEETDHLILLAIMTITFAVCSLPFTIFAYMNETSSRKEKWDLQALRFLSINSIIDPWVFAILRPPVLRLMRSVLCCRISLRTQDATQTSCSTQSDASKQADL
# EP2 antag – human EP2 receptor antagonists, primary screen, TR-FRET cAMP, C6 glioma cells; C6 glioma cells expressing human EP2; cells stimulated with saturating PGE2; inhibition, % at 25 µM; 0.52% of 260,000 active; AID 1422, 2008;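 active = percent inhibition above 40 after rounding to a whole number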;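 note: rat C6 glioma host cells with rolipram phosphodiesterase inhibitor present; the protocol text gives 20 µM as final concentration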
# NPY-Y2 PAM-ag – NPY-Y2 potentiators or agonists, primary screen, cell-based; Neuropeptide Y receptor type 2 (Homo sapiens), P49146; cells expressing NPY-Y2, potentiator/agonist read-out; 0.45% of 220,000 active; activation, % at 3.6 µM; AID 1359, 2008; in the data active = activation above about 27%;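 note: cells stimulated with NPY near EC25 plus isoproterenol at EC100; 0% = vehicle plus submaximal agonist and 100% = vehicle plus saturating agonist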
# NPY1 pot ag – NPY-Y1 receptor potentiators or agonists, primary screen, cell-based. 0.37% of 220,000 active. Neuropeptide Y receptor type 1 (Homo sapiens), P25929. NPY-Y1 expressing cells, potentiator/agonist activation. AID 1304, 2008. activation, % at 3.6 µM; in the data active = activation above about 33%, passing the limit was not always enough;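 note: cells stimulated with NPY at EC10 then isoproterenol at EC100; 0% = low agonist plus stimulus and 100% = saturating agonist plus stimulus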
# NPY Y2 blocker – NPY-Y2 receptor antagonists, primary screen, cell-based. NPY-Y2 expressing cells, antagonist mode. inhibition, % at 2.7 µM. 0.99% of 140,000 active. AID 793, 2007; in the data active = inhibition above about 17%;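 note: 0% = vehicle with agonist challenge and 100% = reference antagonist with challenge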
# NPY Y1 blocker – NPY-Y1 receptor antagonists, primary screen, cell-based; Neuropeptide Y receptor type 1 (Homo sapiens), P25929; HEK293-CNG Y1 cells, membrane potential fluorescence; NPY at EC95, then isoproterenol; inhibition, % at 3.6 µM; 1% of 200,000 active;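 active = inhibition above the campaign mean inhibition of all tested compounds plus 3 SD, cut at about 20% in these data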;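 note: 0% = DMSO wells given NPY plus isoproterenol and 100% = isoproterenol alone without NPY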
#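 Benchmarks – high control isoproterenol alone, low control NPY with isoproterenol · Material – HEK293 Y1/CNG channel cell line · Times – dye 3 h, compound 60 min room temperature, stimulation 45 min · Probe or stimulus – NPY (25 nM), isoproterenol (1 µM), Ro 20-1724 (25 µM) · Evaluation – % inhibition of NPY effect · Signal – fluorescence, membrane potential probe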
# EP2 confirm – cAMP induction in EP2, EP4, beta2-AR and parental cells, confirmation, counter-screen for EP2 modulator project, cell-based, five parallel assays, C6 glioma, HEK293; shares compounds with EP2 modulator; cAMP HTRF induction; plus low (about EC15) PGE2 agonist; calls only at 20 µM (by protocol); 47% of 1,300 active; AID 1080, 2008;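 active = cAMP induction above 50% in the main assay while under 30% in all four parallel counter assays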;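 note: rat C6 glioma cells stably expressing human EP2 receptor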
# Starred values were filed as active, the others as inactive; i = inactive; · = no result shown; + = active, no number; ! = repeats disagree. Sampled rows, rich in hits. Any-hit rate of the full collection: about 2.8%.
SMILES,EP2 modulator,EP2 antag,NPY-Y2 PAM-ag,NPY1 pot ag,NPY Y2 blocker,NPY Y1 blocker,EP2 confirm
Fc1cccc(CSc2ncnc3c2oc2ccccc23)c1,80*,15,-7,-18,2,5,i
C/C(=N\O)C(=O)OC1CC(C)CCC1C(C)C (configuration not stated),59,1,22,13,6,3,+
Cc1ccc(-c2cc(C(=O)Nc3cccnc3)c3ccccc3n2)o1,-28,7,-31,-36,5,-4,·
c1ccc(-c2cn(-c3ccccc3)c3ncnc(NCCCN4CCOCC4)c23)cc1,-15,6,-1,1,·,5,·
O=C(NC1CC1)c1cc(-c2ccccn2)nc2ccccc12,15,10,-10,-7,3,-1,·
COc1cccc2[nH]c3c(N4CCC(C)CC4)ncnc3c12,80*,6,-6,-37,2,8,+
CCOc1cccc(CNc2ccc(O)cc2)c1OCc1ccccc1Cl,84*,11,4,25,14,0,+
c1ccc(Cc2nc3ccccc3n2Cc2ccccc2)cc1,75*,3,3,8,2,15,+
NC(=O)Cn1cc(CN2CCN(CC3CCCO3)CC2)c2ccccc21 (configuration not stated),-41,7,·,·,·,·,·
COc1ccccc1NC(=O)C(Sc1ccccc1)c1ccccc1 (configuration not stated),40,5,-14,-14,10,4,·
Cc1nnc(NC(=O)CSc2nc3c(c(=O)n(C)c(=O)n3C)n2Cc2ccccc2)s1,3,13,·,·,·,·,·
CN(c1ccccc1)C1CCCCC1NS(=O)(=O)c1ccc(Cl)cc1 (configuration not stated),66*,6,7,11,0,-8,+
Cn1nc(CC(=O)Nc2ccccc2F)c2ccccc2c1=O,-42,17,·,·,·,·,·
Cc1ccc2sc(N(CCCN(C)C)C(=O)c3nc4ccccc4s3)nc2c1C,-3,5,-7,-17,·,7,·
Cc1nc2ccccn2c1C(=O)CSc1ccc(Cl)cc1Cl,70*,10,-19,-20,-2,5,i
CCOC(=O)c1c(-c2ccccc2)oc2ccc(OC)cc12,69*,21,-11,-27,5,10,+
Cc1nc2ncnn2c(NCc2cccs2)c1Cc1ccccc1,-1,30,·,·,·,·,·
CCN(Cc1ccccc1)C(c1cc2cc(C)cc(C)c2[nH]c1=O)c1nnnn1CCOC (configuration not stated),73*!,18,3,5,4,-2,i
Cc1cccc(/N=C/c2c(O)ccc3oc4c(c23)CCCC4)n1,73*,7,9,3,1,-4,+
N#CC1(Cc2ccccc2Cl)c2ccccc2C=CN1C(=O)c1ccccc1 (configuration not stated),70*,·,-37,-18,16,16,i
CCN(Cc1cc(Cl)cc(C)c1O)Cc1c(O)ccc2ccccc12,54,38,·,·,·,·,i
O=C(OCc1ccccc1Cl)c1ccccc1C(=O)c1ccccc1,82*,4,-1,14,10,8,+
CS(=O)(=O)N(Cc1ccccc1)c1ccccc1C(=O)Nc1ccccc1C(=O)NCc1ccco1,88*,8,8,9,2,-2,+
CC1(C(=O)OCC(=O)Nc2ccc(C(N)=O)cc2)CC1(Cl)Cl (configuration not stated),-5,2,-2,12,·,4,·
Cc1cccc(OCCCC(=O)N2CCCc3ccccc32)c1C,82*,7,-28,-26,7,18,+

# Screening data from PubChem BioAssay.
